What is called inhibition is the share of the control response that was lost under treatment.

Series [1] has as its system Trypanosoma cruzi. Briefly: Inhibition of Trypanosoma cruzi recombinant trans-sialidase at 1 mM after 10 mins by MUNANA continuous fluorimetric assay. A digest of the protocol:
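Recombinant His-tagged 70 kDa TcTS, truncated to drop the C-terminal repeats and keep the catalytic N-terminal domain. Enzyme and inhibitor were preincubated 10 min at 26 °C in phosphate buffer pH 7.4. MuNANA (assay concentration 0.1 mM) was then added, and released methylumbelliferone fluorescence was read after 10 min (ex 360, em 460 nm). Run in duplicate.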

For series [2], the system named is Trypanosoma cruzi. Briefly: Antitrypanosomal activity against Trypanosoma cruzi Y at < 100 uM after 24 hrs. Format: functional, organism-based. A digest of the protocol: (§1)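 Y-strain trypomastigotes from LLC-MK₂ cultures, 6.5 × 10⁶ parasites/ml in RPMI with 10% FBS. Exposure included 750, 500, 250 and 100 µM at 37 °C, 5% CO₂. Poorly water-soluble compounds needed 0.6% DMSO and were capped at 0.75 mM. Benznidazole was the reference drug. Viability was measured by counting motile forms after 24 h.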

Series [3] in a line: Cytotoxicity against mouse splenocytes after 24 hrs using propidium iodide staining by FACS analysis. Type of series: cell-based. The settings on record: splenocyte. In outline: (§2)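 Spleen cells from C57BL/6 mice were mechanically dissociated and given red-cell lysis for 4 min in Tris-HCl pH 7.5/NH₄Cl. They were plated at 5 × 10⁵ cells/well with test compounds (maximum 0.25 mM for less soluble ones) for 24 h at 37 °C, 5% CO₂. 0.5% Tween 20 was the death control. Cells were stained with 10 µg/mL propidium iodide.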
(In flow cytometry, cells or beads pass a laser one at a time.)

Series [4] deals with Trypanosoma cruzi. Briefly: Inhibition of Trypanosoma cruzi recombinant trans-sialidase at 0.5 mM after 10 mins by MUNANA continuous fluorimetric assay. A digest of the protocol:
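Same His-tagged truncated recombinant TcTS (catalytic N-terminal domain) in phosphate buffer pH 7.4. Samples were dissolved in water with 0.6% DMSO and tested at 0.5 mM. Preincubation was 10 min at 26 °C, then 0.1 mM MuNANA was added. Mu fluorescence was read at 10 min (ex 360, em 460 nm), in duplicate.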

Series [5] is described as follows: Cytotoxicity against mouse splenocytes at 50 to 100 uM after 24 hrs using propidium iodide staining by FACS analysis. The settings on record: splenocyte. Type of series: cell-based. In outline: as §2
The subject of series [6] is Trypanosoma cruzi. The experiment in a line: Antitrypanosomal activity against Trypanosoma cruzi Y at > 100 uM after 24 hrs. Format: functional. In outline:
as §1

[7] abbreviates: in the assay text read “in the low 100s of uM range” for “at < 100 uM”.

The structures appear in SMILES notation. The source made the active and inactive calls. The rule behind the calls is not given here.

For `CO[C@@H]1O[C@H](Cn2cc(CN(C)Cc3ccccc3)nn2)[C@H](O)[C@H](O)[C@H]1O`, the inhibition in series [1] came out at 17%. Moreover, the result in series [2] was Active. Moreover, the Activity entry in series [3] is reported as “Non-toxic”. As to `CO[C@@H]1O[C@H](Cn2cc(-c3ccccc3)nn2)[C@H](O)[C@H](O)[C@H]1O`, the inhibition in series [1] worked out at 14%. On the same count and under the same terms, for `O=C(O)CCCc1cn([C@@H]2O[C@H](CO)[C@H](O)[C@H](O)[C@H]2O)nn1` the value was 10%; for `CO[C@@H]1O[C@H](Cn2cc(CO)nn2)[C@H](O)[C@H](O)[C@H]1O`, 28%; for `CO[C@@H]1O[C@H](Cn2cc(-c3ccccc3C(F)(F)F)nn2)[C@H](O)[C@H](O)[C@H]1O`, 11%. Same read-out and setting: to `CO[C@@H]1O[C@H](Cn2cc(COCC3CO3)nn2)[C@H](O)[C@H](O)[C@H]1O` (mixture of isomers) belongs 25%. Take `OC[C@H]1O[C@@H](n2cc(-c3cccnc3)nn2)[C@H](O)[C@@H](O)[C@H]1O`: in series [4], the inhibition is 15%. In addition, the Activity in series [5] is reported as 50%; in series [3], “Toxic”. Take `OC[C@H]1O[C@@H](n2cc(COCC3CO3)nn2)[C@H](O)[C@@H](O)[C@H]1O` (mixture of isomers): in series [1], the inhibition came out at 27%. Besides, in series [3], the Activity result is on record as “Non-toxic”. Regarding `CO[C@@H]1O[C@H](Cn2cc(CN3C(=O)c4ccccc4C3=O)nn2)[C@H](O)[C@H](O)[C@H]1O`, in series [4], the inhibition is 11%. Turning to `O=C1c2ccccc2C(=O)N1Cc1cn([C@@H]2O[C@H](CO)[C@H](O)[C@H](O)[C@H]2O)nn1`, the inhibition in series [1] came out at 25%.

Consider `OC[C@H]1O[C@@H](n2cc(CCc3ccccc3)nn2)[C@H](O)[C@@H](O)[C@H]1O`, for which the inhibition in series [1] was determined as 16%. The Activity entry in series [3] is listed as “Toxic”.

As to `CO[C@@H]1O[C@H](Cn2cc(-c3ccc(Br)cc3)nn2)[C@H](O)[C@H](O)[C@H]1O`, in series [4], the inhibition worked out at 3%. The Activity result in series [3] is on record as “Toxic”.

For the compound `OC[C@H]1O[C@@H](n2cc(-c3ccccc3C(F)(F)F)nn2)[C@H](O)[C@@H](O)[C@H]1O`, in series [1], the inhibition came out at 14%. Still for that read-out and setting: to `OCCCCc1cn([C@@H]2O[C@H](CO)[C@H](O)[C@H](O)[C@H]2O)nn1` belongs 26%. Still for that read-out and setting: to `OC[C@H]1O[C@@H](n2cc(-c3ccccc3)nn2)[C@H](O)[C@@H](O)[C@H]1O` belongs 15%; to `COC(=O)c1cn(C[C@H]2O[C@@H](OC)[C@H](O)[C@@H](O)[C@H]2O)nn1`, 30%.

As for `CO[C@@H]1O[C@H](Cn2cc(-c3ccccc3Br)nn2)[C@H](O)[C@H](O)[C@H]1O`, in series [1], the inhibition was 29%. Take `OC[C@H]1O[C@@H](n2cc(-c3ccc(C(F)(F)F)cc3)nn2)[C@H](O)[C@@H](O)[C@H]1O`: the inhibition in series [4] was 9%. Moreover, the Activity result in series [3] is given as “Toxic”. With `COC(=O)c1cn([C@@H]2O[C@H](CO)[C@H](O)[C@H](O)[C@H]2O)nn1`, the inhibition in series [1] was found to be 28%. As to `Nc1ccccc1-c1cn([C@@H]2O[C@H](CO)[C@H](O)[C@H](O)[C@H]2O)nn1`, in series [1], the inhibition worked out at 30%. Besides, the Activity result in series [3] was “Non-toxic”. As to `CC(=O)N[C@H]1[C@H]([C@H](O)[C@H](O)CO)OC(C(=O)O)=C[C@@H]1O`, in series [1], the inhibition amounted to 33%. Still for that read-out and setting: for `CO[C@@H]1O[C@H](Cn2cc(-c3ccc(N)cc3)nn2)[C@H](O)[C@H](O)[C@H]1O` the value was 34%.

Consider `CO[C@@H]1O[C@H](Cn2cc(-c3ccc(C(F)(F)F)cc3)nn2)[C@H](O)[C@H](O)[C@H]1O`, for which the inhibition in series [4] amounted to 10%. The outcome in series [2] (setting [7]) was Active. The results for the Activity in series [5] and in series [3] were 50% and “Toxic”, respectively. Regarding `CO[C@@H]1O[C@H](Cn2cc(CCCO)nn2)[C@H](O)[C@H](O)[C@H]1O`, the inhibition in series [1] amounted to 24%. Besides, the Activity result in series [3] is recorded as “Non-toxic”. Regarding `CCC(O)c1cn([C@@H]2O[C@H](CO)[C@H](O)[C@H](O)[C@H]2O)nn1` (single isomer, unassigned), the inhibition in series [1] came out at 13%.

For the compound `CO[C@@H]1O[C@H](Cn2cc(-c3cccnc3)nn2)[C@H](O)[C@H](O)[C@H]1O`, in series [1], the inhibition worked out at 20%. With `OC[C@H]1O[C@@H](n2cc(-c3ccccc3Br)nn2)[C@H](O)[C@@H](O)[C@H]1O`, the inhibition in series [1] came to 33%. On the same count and under the same terms, for `OCCCc1cn([C@@H]2O[C@H](CO)[C@H](O)[C@H](O)[C@H]2O)nn1` the value was 27%. `CCC(O)c1cn(C[C@H]2O[C@@H](OC)[C@H](O)[C@@H](O)[C@H]2O)nn1` (mixture of isomers): in series [1], the inhibition is 29%. For the same compound, in series [3], the Activity result is “Non-toxic”.

`CO[C@@H]1O[C@H](Cn2cc(CCc3ccccc3)nn2)[C@H](O)[C@H](O)[C@H]1O`: in series [1], the inhibition amounted to 14%. On the same count and under the same terms, for `Cc1ncc(COP(=O)(O)O)c(C=O)c1O` the value was 65%. On to `OC[C@H]1O[C@@H](n2cc(-c3ccc(Br)cc3)nn2)[C@H](O)[C@@H](O)[C@H]1O`, for which the inhibition result in series [4] is “inactive”. Also, the Activity was 50% in series [5] and “Active” in series [3]. Take `CO[C@@H]1O[C@H](Cn2cc(-c3ccccn3)nn2)[C@H](O)[C@H](O)[C@H]1O`: the inhibition in series [1] amounted to 14%.

As to `CO[C@@H]1O[C@H](Cn2cc(CCCCO)nn2)[C@H](O)[C@H](O)[C@H]1O`, the inhibition in series [1] is 27%. The same measure, in the same setting: for `CO[C@@H]1O[C@H](Cn2cc(CCCC(=O)O)nn2)[C@H](O)[C@H](O)[C@H]1O` the value was “inactive”. As for `OC[C@H]1O[C@@H](n2cc(-c3ccccn3)nn2)[C@H](O)[C@@H](O)[C@H]1O`, the inhibition in series [1] came out at 13%. The Activity entry in series [3] is on record as “Non-toxic”.

On to `OCc1cn([C@@H]2O[C@H](CO)[C@H](O)[C@H](O)[C@H]2O)nn1`, for which the inhibition in series [1] was determined as 11%. On the same count and under the same terms, to `CN(Cc1ccccc1)Cc1cn([C@@H]2O[C@H](CO)[C@H](O)[C@H](O)[C@H]2O)nn1` belongs 22%. On the same count and under the same terms, to `CO[C@@H]1O[C@H](Cn2cc(CC(C)O)nn2)[C@H](O)[C@H](O)[C@H]1O` (mixture of isomers) belongs 10%. In the case of `CO[C@@H]1O[C@H](Cn2cc(-c3ccccc3N)nn2)[C@H](O)[C@H](O)[C@H]1O`, the inhibition in series [1] was 24%. The same measure, in the same setting: for `CC(O)Cc1cn([C@@H]2O[C@H](CO)[C@H](O)[C@H](O)[C@H]2O)nn1` (single isomer, unassigned) the value was 14%. Regarding `OC[C@H]1O[C@@H](n2cc(Cc3ccccc3)nn2)[C@H](O)[C@@H](O)[C@H]1O`, in series [1], the inhibition was 37%. Moreover, the results for the Activity in series [6], in series [5] and in series [3] were 50%, 50% and “Active”, respectively. In the case of `OC[C@H]1O[C@@H](n2cc(-c3cccc(C(F)(F)F)c3)nn2)[C@H](O)[C@@H](O)[C@H]1O`, the inhibition in series [1] came to 31%. The same measure, in the same setting: to `CO[C@@H]1O[C@H](Cn2cc(Cc3ccccc3)nn2)[C@H](O)[C@H](O)[C@H]1O` belongs 29%. Turning to `Nc1ccc(-c2cn([C@@H]3O[C@H](CO)[C@H](O)[C@H](O)[C@H]3O)nn2)cc1`, the inhibition in series [1] was 19%. The result in series [2] (setting [7]) was Active. Besides, in series [3], the Activity result is “Non-toxic”. Regarding `CO[C@@H]1O[C@H](Cn2cc(-c3cccc(C(F)(F)F)c3)nn2)[C@H](O)[C@H](O)[C@H]1O`, in series [1], the inhibition was found to be 3%.

Values taken from ChEMBL document CHEMBL1156196, “'Click chemistry' synthesis of a library of 1,2,3-triazole-substituted galactose derivatives and their evaluation against Trypanosoma cruzi and its cell surface trans-sialidase” (Bioorg Med Chem, 2010).
